Data on 14 molecules can be found in article PMC12612033 (Scientific Reports, 2025).

The term IC50 denotes the concentration at which inhibition is half-maximal. Low values mean higher potency, high ones lower potency.

The target in the first assay is Saccharomyces cerevisiae α-glucosidase (Saccharomyces cerevisiae, UniProt P53341). Briefly: α-Glucosidase inhibition assay. It counts as biochemical.
Chain of Saccharomyces cerevisiae α-glucosidase (P53341 whole entry): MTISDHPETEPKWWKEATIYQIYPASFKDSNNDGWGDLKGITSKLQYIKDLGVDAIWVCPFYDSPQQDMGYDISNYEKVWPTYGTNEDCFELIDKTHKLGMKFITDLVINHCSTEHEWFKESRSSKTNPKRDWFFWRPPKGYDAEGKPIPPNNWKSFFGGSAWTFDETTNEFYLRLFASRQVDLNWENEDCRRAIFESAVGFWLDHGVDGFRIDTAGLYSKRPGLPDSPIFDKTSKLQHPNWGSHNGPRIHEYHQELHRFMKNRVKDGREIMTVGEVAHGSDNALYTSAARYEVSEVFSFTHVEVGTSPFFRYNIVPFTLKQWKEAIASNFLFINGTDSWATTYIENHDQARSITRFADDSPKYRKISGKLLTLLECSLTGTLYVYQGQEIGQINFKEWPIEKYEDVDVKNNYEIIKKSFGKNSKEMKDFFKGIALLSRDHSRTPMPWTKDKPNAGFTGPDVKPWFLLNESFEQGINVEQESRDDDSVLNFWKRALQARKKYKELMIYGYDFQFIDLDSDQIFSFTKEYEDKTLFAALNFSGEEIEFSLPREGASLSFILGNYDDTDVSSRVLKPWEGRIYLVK
Details: not given
Take `Nc1c(-c2ccccc2)nc2ncnn2c1-c1ccccc1` [9a, 5,7-Diphenyl-[1,2,4]triazolo[1,5-a]pyrimidin-6-amine]: the IC50 is 97.02 ± 0.83 µM. As for `COc1ccc(-c2c(N)c(-c3ccccc3)nc3ncnn23)cc1` [9b, 7-(4-Methoxyphenyl)-5-phenyl-[1,2,4]triazolo[1,5-a]pyrimidin-6-amine], the IC50 was 70.85 ± 0.27 µM. Still for that read-out and setting: under `Nc1c(-c2ccccc2)nc2ncnn2c1-c1ccc(Cl)cc1` [9c, 7-(4-Chlorophenyl)-5-phenyl-[1,2,4]triazolo[1,5-a]pyrimidin-6-amine] stands 56.2 ± 0.68 µM. Still for that read-out and setting: the figure for `Nc1c(-c2ccccc2)nc2ncnn2c1-c1ccc(Br)cc1` [9f, 7-(4-Bromophenyl)-5-phenyl-[1,2,4]triazolo[1,5-a]pyrimidin-6-amine] is 65.09 ± 0.38 µM. `Nc1c(-c2ccccc2)nc2ncnn2c1-c1cccs1` [9g, 5-Phenyl-7-(thiophen-2-yl)-[1,2,4]triazolo[1,5-a]pyrimidin-6-amine] gave a concentration for half-maximal inhibition (IC50) of 140 ± 1.55 µM. Compared with the last molecule, the IC50 is about 2.2-fold higher. On the same count and under the same terms, the figure for `Cc1ccc(-c2nc3ncnn3c(-c3ccccc3)c2N)cc1` [9h, 7-Phenyl-5-(p-tolyl)-[1,2,4]triazolo[1,5-a]pyrimidin-6-amine] is 94.52 ± 0.72 µM. On the same count and under the same terms, under `Cc1ccc(-c2nc3ncnn3c(-c3cccs3)c2N)cc1` [9l, 7-(Thiophen-2-yl)-5-(p-tolyl)-[1,2,4]triazolo[1,5-a]pyrimidin-6-amine] stands 151.3 ± 0.56 µM.

In turn, `COc1ccc(-c2nc3ncnn3c(-c3ccccc3)c2N)cc1` [9m, 5-(4-Methoxyphenyl)-7-phenyl-[1,2,4]triazolo[1,5-a]pyrimidin-6-amine] showed an IC50 of 72.4 ± 0.98 µM. Same read-out and setting: under `COc1ccc(-c2nc3ncnn3c(-c3ccc(OC)cc3)c2N)cc1` [9n, 5,7-Bis(4-methoxyphenyl)-[1,2,4]triazolo[1,5-a]pyrimidin-6-amine] stands 52.66 ± 0.3 µM. As to `COc1ccc(-c2nc3ncnn3c(-c3ccc(Cl)cc3)c2N)cc1` [9o, 7-(4-Chlorophenyl)-5-(4-methoxyphenyl)-[1,2,4]triazolo[1,5-a]pyrimidin-6-amine], 37.18 ± 0.23 µM corresponded to half-maximal inhibition (IC50). On the same count and under the same terms, the figure for `Nc1c(-c2ccc(Cl)cc2)nc2ncnn2c1-c1ccccc1` [9q, 5-(4-Chlorophenyl)-7-phenyl-[1,2,4]triazolo[1,5-a]pyrimidin-6-amine] is 58.11 ± 0.34 µM. Still for that read-out and setting: under `COc1ccc(-c2c(N)c(-c3ccc(Cl)cc3)nc3ncnn23)cc1` [9r, 5-(4-Chlorophenyl)-7-(4-methoxyphenyl)-[1,2,4]triazolo[1,5-a]pyrimidin-6-amine] stands 41.5 ± 0.56 µM. Same read-out and setting: the figure for `Nc1c(-c2ccc(Cl)cc2)nc2ncnn2c1-c1ccc(Cl)cc1` [9s, 5,7-Bis(4-chlorophenyl)-[1,2,4]triazolo[1,5-a]pyrimidin-6-amine] is 24.32 ± 0.18 µM.

For another assay, the target named is T1, α-glucosidase (Saccharomyces cerevisiae, UniProt P53341). The experiment in a line: α-Glucosidase kinetic study. It counts as biochemical. The settings on record: Lineweaver–Burk plot; Km increases, Vmax unchanged.
T1 sequence (P53341 whole entry): as above
For `Nc1c(-c2ccc(Cl)cc2)nc2ncnn2c1-c1ccc(Cl)cc1` [9s, 5,7-Bis(4-chlorophenyl)-[1,2,4]triazolo[1,5-a]pyrimidin-6-amine], the Mode of inhibition entry is recorded as “competitive”.

Another assay has as its system α-amylase. The experiment in a line: α-Amylase inhibition assay. It counts as biochemical. To be noted: at a concentration of 100 µM, mean ± SD.
As for `C[C@H]1O[C@H](O[C@H]2[C@H](O)[C@@H](O)[C@@H](O[C@H]3[C@H](O)[C@@H](O)C(O)O[C@@H]3CO)O[C@@H]2CO)[C@H](O)[C@@H](O)[C@@H]1N[C@H]1C=C(CO)[C@@H](O)[C@H](O)[C@H]1O` (stereo partly drawn) [Acarbose], the “Inhibition of α-amylase activity (%)” value is given as 50.1 ± 0.5%.

For another assay, the target named is T1, α-glucosidase. The experiment in a line: Circular dichroism spectroscopy of α-glucosidase secondary structure. The settings on record: CD, α-glucosidase in the presence of 9s. Summed up: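 Far-UV CD spectra (190–240 nm) recorded for yeast α-glucosidase alone and for its complex with the test compound. Spectra were deconvoluted into α-helix, β-sheet, β-turn and random-coil fractions, and the complex was compared with native enzyme.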
On the technique in general: Circular dichroism is the unequal absorption of left and right circularly polarised light.
Consider `Nc1c(-c2ccc(Cl)cc2)nc2ncnn2c1-c1ccc(Cl)cc1` [9s, 5,7-Bis(4-chlorophenyl)-[1,2,4]triazolo[1,5-a]pyrimidin-6-amine], for which the “Random coils content of α-glucosidase” value was 0%, the “α-Helix content of α-glucosidase” value is given as 41.2% and the “β-Turn content of α-glucosidase” value is listed as 51.4%.
